Results reported in publication PMC13601514 (Nature Communications, 2026).
“Also recorded” adds a separate entry of the source.

What was measured:
U266 MM cells = assay: Cyto-ID autophagy assay; format: cell-based, Human; conditions: U266, 1 μM
Procedure, shortened: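 U266 cells exposed to 1 μM test compound or vehicle for 6 h at 37 °C, washed, then stained 30 min in the dark with Cyto-ID Green plus DAPI (100 ng/ml) in 1% FBS assay buffer. Flow cytometry gave MFI and % Cyto-ID+ in live singlet cells. Confocal imaging (Hoechst/Cyto-ID) gave mean cytoplasmic intensity per group, compared by Kruskal–Wallis.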

ULK3 = assay: Immunoblot in U266 MM cells; format: cell-based, Human; conditions: 6 h
Procedure, shortened: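 Lysates quantified by BCA; 30 μg protein run on 10–15% SDS-PAGE (100 V, 2 h) and transferred to PVDF. Membranes blocked 1 h in TBST with 5% milk/5% BSA, probed overnight at 4 °C with primary (1:1000), then HRP secondary (1:1000). ECL detection; densitometry values annotated on the blot.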

[1] = tested on: MM cells (5TGM1, 8226, and U266); assay: MTS assay on MM cells; format: cell-based
Procedure, shortened: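 MM lines grown at 37 °C in RPMI 1640 with 10% heat-inactivated FBS plus pen/strep and plated at 2 × 10^5 cells/mL (96-well) or 3 × 10^5 cells/mL (384-well). Exposed to test compound or vehicle (HPβCD or DMSO) for 48 h. MTS absorbance read at 490 nm after 2 h at 37 °C; mean of technical replicates; three independent experiments.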

`Cc1sc2c(c1C)C(c1ccc(Cl)cc1)=N[C@@H](CC(=O)OC(C)(C)C)c1nnc(C)n1-2` [JQ1] was tested, and the “autophagy (Cyto-ID)” value (U266 MM cells) was “had no effect; also recorded: did not impact autophagy”.
In the case of `Cc1[nH]c(/C=C2\C(=O)Nc3ccccc32)c(C)c1CCC(=O)O` [SU6668], the ULK3 protein levels (ULK3) is reported as “does not impact”.
For `N#CC[C@H](C1CCCC1)n1cc(-c2ncnc3[nH]ccc23)cn1` [ruxolitinib], the “cell survival in vitro” value [1] was “had no effect; also recorded: not affected”.
